HCV core dimer = HCV core protein dimerization inhibition; hit rate 0.33% among 300,000; inhibition, % at 5 µM; TR-FRET GST/Flag-core106 dimerization, 1536-well;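 active means inhibition above the mean of all tested compounds plus 3 SD, set per screening campaign, cut at about 45% in these data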
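Assay system: Tagged HCV core106 pair (GST and Flag) | Buffer or medium: KF-containing HEPES buffer, pH 7.45, DTT, CHAPS, BSA | Also added: Eu donor and XL665 acceptor anti-tag antibodies | Dosing: One concentration, 5 µM, in 0.5% DMSO | Timing: 4 h at 22.5 °C | Technique: TR-FRET 671 and 617 nm emission | Repeats: Singlicate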
PABP polyA inh = PABP-poly(A) binding inhibition; P11940; PABP-poly(A) RNA binding, fluorescence polarization; calls only at 35 µM; hit rate 1% among 290,000; AID 2014;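 further: calls also rest on retests at 20 µM and on dose response follow-up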
PABP1 MLLE inh = inhibitors of microRNA-mediated deadenylation, human PABP1 MLLE binding; P11940; GST-MLLE / FITC-PAM2 fluorescence polarization; inhibition, % at 20 µM; hit rate 0.36% among 360,000; AID 588489; in the data active means inhibition above about 35%, passing the limit was not always enough
eIF4E-4G inh = eIF4E/eIF4G interaction inhibition in translation initiation. P63073+Q04637. TR-FRET eIF4E-eIF4GI(517-606) binding, 2 h. inhibition, % at 21.7 µM. hit rate 0.37% among 220,000. AID 782;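 active means inhibition above about 30%, limit read from the data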
eIF4H inh = inhibitors of RNA binding by human eIF4H. Q15056. eIF4H fluorescence polarization binding assay. inhibition, % at 35 µM. hit rate 0.94% among 290,000. AID 2012;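 further: calls also rest on retests at 20 µM and on dose response follow-up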
SUMO HTRF inh = inhibitors of human SUMOylation (UBC9); P63279; HTRF SUMOylation assay, SAE1/SAE2 + UBC9, in vitro; inhibition, % at 35 µM; hit rate 0.36% among 290,000; in the data active means inhibition above about 50%, passing the limit was not always enough; inconclusive means no clear call, values can overlap the other calls
Target sequence (P63279 whole entry, looked up): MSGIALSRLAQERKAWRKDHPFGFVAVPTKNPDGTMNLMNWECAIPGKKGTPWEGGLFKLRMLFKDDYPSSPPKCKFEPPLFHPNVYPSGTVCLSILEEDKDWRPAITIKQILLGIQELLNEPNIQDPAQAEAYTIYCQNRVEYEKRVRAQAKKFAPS
Large screens that a line does not name were inactive; [ ] = dose if it differs, or a comment. Rows were chosen to be rich in hits. Some 1.8% of all compounds tested hit in one or more screens of this group. Unless noted, how the calls were made is not given here.

Clc1ccccc1-c1ccc2nccn2c1	none (no result: HCV core dimer, PABP polyA inh, eIF4E-4G inh, eIF4H inh, SUMO HTRF inh)
O=C1N=c2ccccc2=C1c1sc(NS(=O)(=O)c2ccccc2)nc1O	none
Cc1ccc(/C=C2/SC(=S)N(C3CCCCC3)C2=O)o1	HCV core dimer 68.5 (no result: eIF4E-4G inh)
CN1/C(=C/C=C(/C#N)C(N)=O)C(C)(C)c2ccccc21	eIF4H inh 55
Cc1ccc([N+](=O)[O-])cc1NC(=O)Cc1cccs1	HCV core dimer 54, eIF4E-4G inh 37
Cc1cc(C)n2nc(SCc3cc(=O)oc4cc(O)ccc34)nc2n1	HCV core dimer 74, PABP polyA inh active, eIF4H inh inconclusive (no result: PABP1 MLLE inh)
COC(=O)Cc1csc(Nc2ccc(F)c(Cl)c2)n1	none
O=C(CSc1n[nH]c(-c2ccccc2)n1)NC(=O)NCc1ccco1	eIF4H inh 46.6
O=C1C(Cl)=C(N2CCN(Cc3ccccc3)CC2)C(=O)N1Cc1ccccc1	PABP1 MLLE inh 65
CC1(OC(=O)C2CCCC2)C(=O)C=C2C=C(c3ccsc3)N(CCc3ccccn3)C=C2C1=O (stereo not drawn)	PABP polyA inh active
O=C(CN1C(=O)S/C(=C/c2cccnc2)C1=O)N1CCOCC1	none
C/C(=N/NS(=O)(=O)c1cccc([N+](=O)[O-])c1)c1ccncc1	none (no result: eIF4E-4G inh)
O=C(O)C1Nc2c(C(F)(F)F)ccc(Cl)c2C2C=CCC12 (stereo not drawn)	none (no result: eIF4E-4G inh)
CC(C)c1ccc(C(=O)OCC(=O)NC2CCCC2)cc1	none (no result: eIF4E-4G inh)
O=C(NCCCCc1ccccc1)Nc1ccc(F)cc1F	none (no result: eIF4E-4G inh)
O=C(NC(=S)NC1CCSC1=O)c1ccc([N+](=O)[O-])cc1 (stereo not drawn)	PABP1 MLLE inh 48 (no result: eIF4E-4G inh)
CCOC(=O)CC(NS(=O)(=O)c1ccc2[nH]c(=O)sc2c1)c1ccc(C)cc1 (stereo not drawn)	none (no result: eIF4E-4G inh)
COc1ccc(-c2ccc(/C=N/N3C(=O)C4C5C=CC(C6CC56)C4C3=O)o2)c([N+](=O)[O-])c1 (stereo not drawn)	PABP polyA inh active, eIF4H inh 63.5
C/C(=N\NC(=O)C(N)=O)c1cccc([N+](=O)[O-])c1	none
Fc1ccc(-c2ccnc(=S)[nH]2)cc1	PABP1 MLLE inh 39
COc1ccc2c(CC(=O)Nc3ccc(OC)c(NS(=O)(=O)c4ccc(F)cc4)c3)coc2c1	HCV core dimer 68
COc1ccc(-c2nnc(SCC(=O)NCc3ccco3)o2)cc1	none
COc1ccc(CC2S/C(=N/N=C/c3ccc(O)cc3)NC2=O)cc1 (stereo not drawn)	none
c1cc(N2CCCCC2)nc(N2CCCCC2)n1	none (no result: HCV core dimer, PABP polyA inh, eIF4E-4G inh, eIF4H inh, SUMO HTRF inh)
Cc1ccc2cc(C)c3nnc(SCc4ccc(C(=O)O)cc4)n3c2c1C	eIF4E-4G inh 97
CC(C)C1OC2c3cccc4cccc(c34)C2N1c1ccccc1 (stereo not drawn)	PABP1 MLLE inh 44
CCOc1cc(N2CCOCC2)c(OCC)cc1NS(=O)(=O)c1cc(NC(C)=O)ccc1OC	eIF4H inh 59 (no result: eIF4E-4G inh)
Cc1sc(NC(=O)c2sc3nc4c(C)cccc4cc3c2N)c(C#N)c1C	HCV core dimer 47
CC(C)NCC(=O)Nc1c2c(nc3ccccc13)CCC2	eIF4E-4G inh 31
COC(=O)c1cc(O)cc(OC)c1Oc1cc(C)cc(O)c1C(=O)O	PABP polyA inh active, eIF4H inh 90 (no result: SUMO HTRF inh)
O=C(NCC(c1ccco1)N1CCOCC1)C1CCCCC1 (stereo not drawn)	none (no result: PABP polyA inh, eIF4E-4G inh, eIF4H inh, SUMO HTRF inh)
Cc1ccsc1C(=O)N1CCC1(C)C(=O)NCc1cccnc1 (stereo not drawn)	none (no result: HCV core dimer, PABP polyA inh, eIF4E-4G inh, eIF4H inh, SUMO HTRF inh)
O=C(CSc1ccc(-c2cccnc2)nn1)c1ccc([N+](=O)[O-])cc1	PABP1 MLLE inh 45
CCOC(=O)CN1N=C(c2ccc(Cl)s2)CSC1=O	none
O=C(CSc1n[nH]c(=O)[nH]c1=O)Nc1ccc2c(c1)C(=O)c1ccccc1C2=O	PABP polyA inh active, eIF4H inh 98, SUMO HTRF inh 88
CN(C)C(=S)Nc1ccc2c(c1)OCCO2	none
O=C(CSc1ccc(-c2ccncc2)nn1)c1ccccc1	PABP1 MLLE inh 38
CN1CCN(C2=C(Cl)C(=O)c3ccccc3C2=O)CC1	none (no result: HCV core dimer, PABP polyA inh, eIF4E-4G inh, eIF4H inh, SUMO HTRF inh)
Cc1[nH]c(=O)[nH]c(=O)c1/C=C/C(=O)OCC(C)C	PABP polyA inh active, eIF4H inh inconclusive
Cc1cc[n+](-c2nc3ccccc3nc2C(=C=[N-])C#N)cc1	PABP polyA inh active, eIF4H inh 70
O=C(c1ccccc1)C(O)C(c1ccccc1)N1CCOCC1 (stereo not drawn)	none (no result: eIF4E-4G inh)
Cc1ccccc1C(=O)OCC(=O)NCC1COc2ccccc2O1 (stereo not drawn)	none (no result: HCV core dimer, PABP polyA inh, eIF4E-4G inh, eIF4H inh, SUMO HTRF inh)
Cc1ccc(NC(=O)CN2C(=O)S/C(=C/c3ccc(-c4cc(C(=O)O)ccc4C)o3)C2=O)cc1C	PABP polyA inh active, eIF4E-4G inh 40, SUMO HTRF inh 84
C/C(=N\Nc1cc(Cl)nc(C)n1)c1ccc(C)cc1	none (no result: PABP polyA inh, eIF4E-4G inh, eIF4H inh, SUMO HTRF inh)
CCOc1cc(N2CCOCC2)c(OCC)cc1NC(=O)CN1CCC(Cc2ccccc2)CC1	none
Cc1nc2ncccn2c1-c1csc(NCc2ccco2)n1	PABP polyA inh active
Cc1cc(C(F)(F)F)nc(SCC(=O)NC2=NC(=O)C(C)S2)n1 (stereo not drawn)	PABP1 MLLE inh 44
CC(=O)Nc1ccc(S(=O)(=O)Nc2nc3ccccc3nc2Nc2ccc3ccccc3c2)cc1	eIF4H inh inconclusive, SUMO HTRF inh 54.7
Cc1cccc(C(C)C)c1NC(=O)c1ccc(CN(c2ccccc2)S(=O)(=O)c2ccccc2)cc1	none
CC(=O)N1c2ccc(S(=O)(=O)N3CCCC3C(=O)Nc3ccc(C)cc3)cc2CC1C (stereo not drawn)	PABP polyA inh active (no result: eIF4E-4G inh)
Cn1c(N)c(C(=O)COC(=O)c2cc(C(F)(F)F)nc3ccccc23)c(=O)n(Cc2ccccc2)c1=O	none (no result: PABP1 MLLE inh)
O=C(CSc1ccccc1F)NC(=O)NCc1ccco1	PABP polyA inh active, eIF4H inh 77.0
O=C(/C=C/c1ccco1)Nc1ccccc1C(=O)O	PABP polyA inh active
Cc1ccc(OCCSc2nc3ccccc3n2CC(=O)O)cc1	none (no result: eIF4E-4G inh)
O=C(CN1C(=O)S/C(=C/c2ccncc2)C1=O)N1CCOCC1	PABP1 MLLE inh 48.8
CCOC(=O)/C=c1\s/c(=C(\C#N)C(=O)NC)n(-c2ccccc2)c1=O	none
COc1ccccc1/C=c1\sc2nc(-c3ccccc3OC)nn2c1=O	none
C/C(=N\Nc1nc(-c2ccc(C)cc2C)cs1)c1cc2ccccc2oc1=O	HCV core dimer 51
CC(C)(c1ccccc1)c1ccc(OCC(O)CNC2CCN(Cc3ccccc3)CC2)cc1 (stereo not drawn)	none
Cc1cc(OCC(=O)N2CCN(c3ccccn3)CC2)c(C)cc1Br	none (no result: eIF4E-4G inh)
Cc1cccc(/C=C/c2nc3ccccc3c(=O)n2Cc2ccccc2)c1	PABP polyA inh active, eIF4H inh 76
O=C1Nc2c(Br)cccc2C1=O	none (no result: HCV core dimer, PABP polyA inh, eIF4E-4G inh, eIF4H inh, SUMO HTRF inh)
COc1ccc(CCNC(=O)C/C(C)=N/NC(=O)c2ccc([N+](=O)[O-])cc2Cl)cc1OC	none (no result: eIF4E-4G inh)

Screens: PubChem, several laboratories
